What follows are compounds tested on Rattus norvegicus (assay: Antihypertensive activity in spontaneously hypertensive rats was measured as average blood pressure at 100 mg/kg, p.o. after 24 hours of postdose-1.). Details: route oral.
Type: functional
In short: (§1)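 Spontaneously hypertensive rats aged 12 to 16 weeks, in groups of five with systolic pressure of 170 mmHg or more. Oral dosing as a solution or suspension in 0.25% methylcellulose, 5 mL/kg, with a vehicle control group. Tail-cuff systolic pressure was read predose and 4 and 24 h after each of two doses. Values were compared with predose by Student's t test.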
In the case of `N#Cc1c(-c2ccc(Cl)cc2)c(-c2ccc(Cl)cc2)nn(CCCC(=O)O)c1=O`, the BP is reported as 204 mmHg.
`C[C@](N)(Cc1ccc(O)c(O)c1)C(=O)O` [METHYLDOPA] was tested, and the BP was 174 mmHg.
`CC(=O)c1c(-c2ccc(F)cc2)c(-c2ccc(F)cc2)nn(CCO)c1=O` was tested, and the BP was 160 mmHg.
`CN(C)c1ccc(-c2c(-c3ccc(Cl)cc3)c(-c3ccc(Cl)cc3)nn(CCO)c2=O)cc1.Cl` gave a BP of 199 mmHg.

What follows are compounds tested on Rattus norvegicus (assay: Antihypertensive activity in spontaneously hypertensive rats was measured as average blood pressure at 100 mg/kg, po after 24 hours of postdose-2). Details: not given.
Type: functional
In short: as §1
With `N#Cc1c(-c2ccc(Cl)cc2)c(-c2ccc(Cl)cc2)nn(CCCC(=O)O)c1=O` the BP was 180 mmHg.
Compound `C[C@](N)(Cc1ccc(O)c(O)c1)C(=O)O` [METHYLDOPA] has a BP of 166 mmHg.
Compound `CC(=O)c1c(-c2ccc(F)cc2)c(-c2ccc(F)cc2)nn(CCO)c1=O` has a BP of 180 mmHg.
For `CN(C)c1ccc(-c2c(-c3ccc(Cl)cc3)c(-c3ccc(Cl)cc3)nn(CCO)c2=O)cc1.Cl`, the BP was 208 mmHg.

These compounds were tested on Rattus norvegicus (assay: Antihypertensive activity in spontaneously hypertensive rats was measured as average blood pressure at 100 mg/kg, p.o. after 4 hours of postdose-1). Details: route oral.
Type: functional
In short: as §1
`C[C@](N)(Cc1ccc(O)c(O)c1)C(=O)O` [METHYLDOPA] was tested, and the BP was 161 mmHg.
With `CC(=O)c1c(-c2ccc(F)cc2)c(-c2ccc(F)cc2)nn(CCO)c1=O` the BP was 138 mmHg.
With `CN(C)c1ccc(-c2c(-c3ccc(Cl)cc3)c(-c3ccc(Cl)cc3)nn(CCO)c2=O)cc1.Cl` the BP was 184 mmHg.

The compounds below were run on Rattus norvegicus (assay: Antihypertensive activity in spontaneously hypertensive rats was measured as average blood pressure at 100 mg/kg, p.o. after 4 hours of postdose-1.). Details: route oral.
Type: functional
In short: as §1
Compound `N#Cc1c(-c2ccc(Cl)cc2)c(-c2ccc(Cl)cc2)nn(CCCC(=O)O)c1=O` has a BP of 202 mmHg.

Each compound was assayed on Rattus norvegicus (assay: Antihypertensive activity in spontaneously hypertensive rats was measured as average blood pressure at 100 mg/kg, p.o. after 4 hours of postdose-2). Details: route oral.
Type: functional
In short: as §1
`N#Cc1c(-c2ccc(Cl)cc2)c(-c2ccc(Cl)cc2)nn(CCCC(=O)O)c1=O` showed a BP of 175 mmHg.
For `C[C@](N)(Cc1ccc(O)c(O)c1)C(=O)O` [METHYLDOPA], the BP was 155 mmHg.
For `CC(=O)c1c(-c2ccc(F)cc2)c(-c2ccc(F)cc2)nn(CCO)c1=O`, the BP was 166 mmHg.
In the case of `CN(C)c1ccc(-c2c(-c3ccc(Cl)cc3)c(-c3ccc(Cl)cc3)nn(CCO)c2=O)cc1.Cl`, the BP is reported as 188 mmHg.

What follows are compounds tested on Rattus norvegicus (assay: Antihypertensive activity in spontaneously hypertensive rats was measured as average blood pressure at 100 mg/kg, p.o. before predose). Details: route oral.
Type: functional
In short: as §1
`N#Cc1c(-c2ccc(Cl)cc2)c(-c2ccc(Cl)cc2)nn(CCCC(=O)O)c1=O` was tested, and the BP was 215 mmHg.
With `C[C@](N)(Cc1ccc(O)c(O)c1)C(=O)O` [METHYLDOPA] the BP was 178 mmHg.
Work on `CC(=O)c1c(-c2ccc(F)cc2)c(-c2ccc(F)cc2)nn(CCO)c1=O` yielded a BP of 186 mmHg.
`CN(C)c1ccc(-c2c(-c3ccc(Cl)cc3)c(-c3ccc(Cl)cc3)nn(CCO)c2=O)cc1.Cl` showed a BP of 223 mmHg.

These compounds were tested on Rattus norvegicus (assay: Antihypertensive activity in spontaneously hypertensive rats was measured as increase in heart rate at 100 mg/kg peroral dose; (+)=Increased heart rate). Details: not given.
Type: functional, organism-based
Design: dose 100 mg/kg
`CN(C)c1ccc(-c2c(-c3ccc(Cl)cc3)c(-c3ccc(Cl)cc3)nn(CCO)c2=O)cc1.Cl` was tested, and the Heart rate was “Increased heart rate”.
